# Experimental data as given in ChEMBL document CHEMBL1130012 (J Med Chem, 1997).
# pKi: −log10 of the molar value.
# Assays:
# [1] = species on record: Rattus norvegicus; assay: The Biodistribution of the antagonistic compound in male wistar rats, after 15 minutes of injection in the trachea expressed as (body weight-corrected) uptake value; type: organism-based; conditions: in vivo, 0.25 h
# [2] = test system: Rattus norvegicus; assay: The Biodistribution of the antagonistic compound along with pretreated atropine (2.5 mg/kg) in male wistar rats after 15 minutes of injection in the pancreas expressed as (body weight-corrected) uptake value; type: organism-based; conditions: in vivo, 0.25 h
# Method in brief: (§1)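 Same protocol, except the pretreatment was saline containing atropine (0.5 mg/0.5 mL; 2.5 mg/kg) given i.v. 1 min before tail-vein injection of the radioligand (1.85-2.78 MBq in 0.4 mL saline) into pentobarbital-anaesthetized (60 mg/kg) male Wistar rats (240 g). Tissues removed at 15 min and counted ex vivo. Uptake is body-weight-corrected DAR = (cpm/g tissue)/(cpm injected/g body weight).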
# [3] = test system: Rattus norvegicus; assay: The Biodistribution of the antagonistic compound along with pretreated atropine (2.5 mg/kg) in male wistar rats after 15 minutes of injection in the plasma expressed as (body weight-corrected) uptake value; type: organism-based; conditions: in vivo, 0.25 h; method in brief: as §1
# [4] = test system: Rattus norvegicus; assay: The Biodistribution of the antagonistic compound along with pretreated atropine (2.5 mg/kg) in male wistar rats after 15 minutes of injection in the red blood cells expressed as (body weight-corrected) uptake value; Below limit of detection; type: organism-based; conditions: in vivo, 0.25 h; method in brief: as §1
# [5] = test system: Rattus norvegicus; assay: The Biodistribution of the antagonistic compound along with pretreated atropine (2.5 mg/kg) in male wistar rats after 15 minutes of injection in the spleen expressed as (body weight-corrected) uptake value; type: organism-based; conditions: in vivo, 0.25 h; method in brief: as §1
# [6] = test system: Rattus norvegicus; assay: The Biodistribution of the antagonistic compound along with pretreated atropine (2.5 mg/kg) in male wistar rats after 15 minutes of injection in the submandibular gland expressed as (body weight-corrected) uptake value; type: organism-based; conditions: in vivo, 0.25 h; method in brief: as §1
# [7] = test system: Rattus norvegicus; assay: The Biodistribution of the antagonistic compound along with pretreated atropine (2.5 mg/kg) in male wistar rats after 15 minutes of injection in the testes expressed as (body weight-corrected) uptake value; type: organism-based, Testis; conditions: in vivo, 0.25 h; method in brief: as §1
# [8] = test system: Rattus norvegicus; assay: The Biodistribution of the antagonistic compound along with pretreated atropine (2.5 mg/kg) in male wistar rats after 15 minutes of injection in the trachea expressed as (body weight-corrected) uptake value; type: organism-based; conditions: in vivo, 0.25 h; method in brief: as §1
# [9] = species on record: Rattus norvegicus; assay: The Biodistribution of the antagonistic compound in male wistar rats, after 15 minutes of injection in the bladder expressed as (body weight-corrected) uptake value; type: organism-based, Urinary bladder/Urine; conditions: in vivo, 0.25 h
# [10] = species on record: Rattus norvegicus; assay: The Biodistribution of the antagonistic compound in male wistar rats, after 15 minutes of injection in the cerebellum expressed as (body weight-corrected) uptake value; Below limit of detection; type: organism-based; conditions: in vivo, 0.25 h
# [11] = species on record: Rattus norvegicus; assay: The Biodistribution of the antagonistic compound in male wistar rats, after 15 minutes of injection in the cortex expressed as (body weight-corrected) uptake value; Below limit of detection; type: organism-based; conditions: in vivo, 0.25 h
# [12] = species on record: Rattus norvegicus; assay: The Biodistribution of the antagonistic compound in male wistar rats, after 15 minutes of injection in the fat; type: organism-based; conditions: in vivo, 0.25 h
# [13] = species on record: Rattus norvegicus; assay: The Biodistribution of the antagonistic compound in male wistar rats, after 15 minutes of injection in the heart expressed as (body weight-corrected) uptake value; type: organism-based; conditions: in vivo, 0.25 h
# [14] = species on record: Rattus norvegicus; assay: The Biodistribution of the antagonistic compound in male wistar rats, after 15 minutes of injection in the intestine expressed as (body weight-corrected) uptake value; type: organism-based; conditions: in vivo, 0.25 h
# [15] = species on record: Rattus norvegicus; assay: The Biodistribution of the antagonistic compound in male wistar rats, after 15 minutes of injection in the kidney expressed as (body weight-corrected) uptake value; type: organism-based; conditions: in vivo, 0.25 h
# [16] = species on record: Rattus norvegicus; assay: The Biodistribution of the antagonistic compound in male wistar rats, after 15 minutes of injection in the lung expressed as (body weight-corrected) uptake value; type: organism-based; conditions: in vivo, 0.25 h
# [17] = species on record: Rattus norvegicus; assay: The Biodistribution of the antagonistic compound in male wistar rats, after 15 minutes of injection in the muscle expressed as (body weight-corrected) uptake value; type: organism-based, Muscle tissue; conditions: in vivo, 0.25 h
# [18] = species on record: Rattus norvegicus; assay: The Biodistribution of the antagonistic compound in male wistar rats, after 15 minutes of injection in the pancreas expressed as (body weight-corrected) uptake value; type: organism-based; conditions: in vivo, 0.25 h
# [19] = species on record: Rattus norvegicus; assay: The Biodistribution of the antagonistic compound in male wistar rats, after 15 minutes of injection in the plasma expressed as (body weight-corrected) uptake value; type: organism-based; conditions: in vivo, 0.25 h
# [20] = test system: Rattus norvegicus; assay: The Biodistribution of the antagonistic compound along with pretreated atropine (2.5 mg/kg) in male wistar rats after 15 minutes of injection in the bladder; type: organism-based, Urinary bladder/Urine; conditions: in vivo, 0.25 h; method in brief: as §1
# [21] = test system: Rattus norvegicus; assay: The Biodistribution of the antagonistic compound along with pretreated atropine (2.5 mg/kg) in male wistar rats after 15 minutes of injection in the cerebellum; Below limit of detection; type: organism-based; conditions: in vivo, 0.25 h; method in brief: as §1
# [22] = test system: Rattus norvegicus; assay: The Biodistribution of the antagonistic compound along with pretreated atropine (2.5 mg/kg) in male wistar rats after 15 minutes of injection in the cortex expressed as (body weight-corrected) uptake value; Below limit of detection; type: organism-based; conditions: in vivo, 0.25 h; method in brief: as §1
# [23] = test system: Rattus norvegicus; assay: The Biodistribution of the antagonistic compound along with pretreated atropine (2.5 mg/kg) in male wistar rats after 15 minutes of injection in the fat expressed as (body weight-corrected) uptake value; type: organism-based, Adipose tissue; conditions: in vivo, 0.25 h; method in brief: as §1
# [24] = test system: Rattus norvegicus; assay: The Biodistribution of the antagonistic compound along with pretreated atropine (2.5 mg/kg) in male wistar rats after 15 minutes of injection in the heart expressed as (body weight-corrected) uptake value; type: organism-based; conditions: in vivo, 0.25 h; method in brief: as §1
# [25] = species on record: Rattus norvegicus; assay: The Biodistribution of the antagonistic compound in male wistar rats, after 15 minutes of injection in the red blood cells expressed as (body weight-corrected) uptake value; Below limit of detection; type: organism-based; conditions: in vivo, 0.25 h
# [26] = species on record: Rattus norvegicus; assay: The Biodistribution of the antagonistic compound in male wistar rats, after 15 minutes of injection in the spleen; type: organism-based; conditions: in vivo, 0.25 h
# [27] = species on record: Rattus norvegicus; assay: The Biodistribution of the antagonistic compound in male wistar rats, after 15 minutes of injection in the stomach expressed as (body weight-corrected) uptake value; type: organism-based; conditions: in vivo, 0.25 h
# [28] = species on record: Rattus norvegicus; assay: The Biodistribution of the antagonistic compound in male wistar rats, after 15 minutes of injection in the submandibular gland expressed as (body weight-corrected) uptake value; type: organism-based; conditions: in vivo, 0.25 h
# [29] = species on record: Rattus norvegicus; assay: The Biodistribution of the antagonistic compound in male wistar rats, after 15 minutes of injection in the testes expressed as (body weight-corrected) uptake value; type: organism-based, Testis; conditions: in vivo, 0.25 h
# [30] = test system: Rattus norvegicus; assay: The Biodistribution of the antagonistic compound along with pretreated atropine (2.5 mg/kg) in male wistar rats after 15 minutes of injection in the intestine expressed as (body weight-corrected) uptake value; type: organism-based; conditions: in vivo, 0.25 h; method in brief: as §1
# [31] = test system: Rattus norvegicus; assay: The Biodistribution of the antagonistic compound along with pretreated atropine (2.5 mg/kg) in male wistar rats after 15 minutes of injection in the kidney expressed as (body weight-corrected) uptake value; type: organism-based; conditions: in vivo, 0.25 h; method in brief: as §1
# [32] = test system: Rattus norvegicus; assay: The Biodistribution of the antagonistic compound along with pretreated atropine (2.5 mg/kg) in male wistar rats after 15 minutes of injection in the liver expressed as (body weight-corrected) uptake value; type: organism-based; conditions: in vivo, 0.25 h; method in brief: as §1
# [33] = test system: Rattus norvegicus; assay: The Biodistribution of the antagonistic compound along with pretreated atropine (2.5 mg/kg) in male wistar rats after 15 minutes of injection in the lung expressed as (body weight-corrected) uptake value; type: organism-based; conditions: in vivo, 0.25 h; method in brief: as §1
# [34] = test system: Rattus norvegicus; assay: The Biodistribution of the antagonistic compound along with pretreated atropine (2.5 mg/kg) in male wistar rats after 15 minutes of injection in the muscle expressed as (body weight-corrected) uptake value; type: organism-based, Muscle tissue; conditions: in vivo, 0.25 h; method in brief: as §1
# [35] = target: T1, Muscarinic acetylcholine receptor M2 (Rattus norvegicus, UniProt P10980); assay: Binding affinity towards rat Muscarinic acetylcholine receptor M2 was determined
# T1 sequence (P10980 whole entry): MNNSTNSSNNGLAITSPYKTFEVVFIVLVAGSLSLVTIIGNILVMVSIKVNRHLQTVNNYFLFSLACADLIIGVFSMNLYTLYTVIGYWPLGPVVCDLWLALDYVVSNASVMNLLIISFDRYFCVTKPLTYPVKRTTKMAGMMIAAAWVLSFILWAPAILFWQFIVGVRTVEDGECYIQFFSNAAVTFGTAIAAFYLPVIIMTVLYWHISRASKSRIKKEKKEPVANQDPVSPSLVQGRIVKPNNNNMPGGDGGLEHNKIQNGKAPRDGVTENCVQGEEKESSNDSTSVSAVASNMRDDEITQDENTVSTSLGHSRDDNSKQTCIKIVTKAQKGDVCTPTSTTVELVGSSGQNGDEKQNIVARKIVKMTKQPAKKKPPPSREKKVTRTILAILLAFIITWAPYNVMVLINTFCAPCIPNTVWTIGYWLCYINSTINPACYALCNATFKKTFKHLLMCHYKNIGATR
# [36] = target: T2, Muscarinic acetylcholine receptor M1 (Bos taurus, UniProt Q8WMX0); type: cell membranes, Brain, Membrane
# T2 sequence (Q8WMX0 whole entry): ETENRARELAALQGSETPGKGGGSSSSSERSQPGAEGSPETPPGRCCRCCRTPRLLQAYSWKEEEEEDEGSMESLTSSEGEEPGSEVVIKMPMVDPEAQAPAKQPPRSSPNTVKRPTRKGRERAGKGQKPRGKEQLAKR
# [37] = target: T3, Muscarinic acetylcholine receptor M1 (Rattus norvegicus, UniProt P08482); assay: Binding affinity towards rat Muscarinic acetylcholine receptor M1 was determined
# T3 sequence (P08482 whole entry): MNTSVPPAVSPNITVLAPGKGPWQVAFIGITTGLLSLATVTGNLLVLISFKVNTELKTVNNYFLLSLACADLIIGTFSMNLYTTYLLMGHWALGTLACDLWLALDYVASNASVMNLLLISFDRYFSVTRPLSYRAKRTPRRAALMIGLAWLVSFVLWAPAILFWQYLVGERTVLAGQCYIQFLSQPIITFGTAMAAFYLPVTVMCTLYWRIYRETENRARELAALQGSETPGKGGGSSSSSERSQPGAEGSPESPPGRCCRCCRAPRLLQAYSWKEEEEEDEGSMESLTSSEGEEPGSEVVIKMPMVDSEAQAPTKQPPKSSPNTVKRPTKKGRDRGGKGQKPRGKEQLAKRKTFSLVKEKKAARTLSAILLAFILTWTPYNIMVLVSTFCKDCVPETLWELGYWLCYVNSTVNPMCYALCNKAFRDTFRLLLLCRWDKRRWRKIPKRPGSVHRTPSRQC
# [38] = species on record: Rattus norvegicus; assay: The Biodistribution of the antagonistic compound in male wistar rats, after 15 minutes of injection in the liver expressed as (body weight-corrected) uptake value; type: organism-based; conditions: in vivo, 0.25 h
# [39] = test system: Rattus norvegicus; assay: The Biodistribution of the antagonistic compound along with pretreated atropine (2.5 mg/kg) in male wistar rats after 15 minutes of injection in the stomach expressed as (body weight-corrected) uptake value; type: organism-based; conditions: in vivo, 0.25 h; method in brief: as §1
smiles,measurement,setting,value
C[N+]1(C)CCC(OC(=O)[C@](O)(c2ccccc2)C2CCCCC2)CC1.[I-],Uptake value,[1],0.89
same,Uptake value,[2],0.35
same,Uptake value,[3],0.19
same,Uptake value,[4],Not Active
same,Uptake value,[5],0.12
same,Uptake value,[6],0.23
same,Uptake value,[7],0.16
same,Uptake value,[8],0.26
same,Uptake value,[9],4.68
same,Uptake value,[10],Not Active
same,Uptake value,[11],Not Active
same,Uptake value,[12],0.1
same,Uptake value,[13],12.78
same,Uptake value,[14],6.08
same,Uptake value,[15],2.75
same,Uptake value,[16],1.03
same,Uptake value,[17],0.07
same,Uptake value,[18],2.85
same,Uptake value,[19],0.1
same,Uptake value,[20],5.92
same,Uptake value,[21],Not Active
same,Uptake value,[22],Not Active
same,Uptake value,[23],0.37
same,Uptake value,[24],0.12
same,Uptake value,[25],Not Active
same,Uptake value,[26],1.23
same,Uptake value,[27],2.76
same,Uptake value,[28],2.64
same,Uptake value,[29],0.12
same,Uptake value,[30],0.97
same,Uptake value,[31],4.32
same,Uptake value,[32],9.41
same,Uptake value,[33],0.11
same,Uptake value,[34],0.07
same,pKi,[35],9.68
same,pKi,[36],10.70
same,pKi,[37],11.00
same,Uptake value,[38],5.42
same,Uptake value,[39],0.22
